Calls of active or inactive are those of the source. The rule behind the calls is not given here.

Holding throughout (assay type): functional, organism-based
Test [1] has as its system Rattus norvegicus. Put plainly: Reduction of apomorphine-induced stereotyped behavior in Sprague-Dawley rat at 6 ug/ul, icv. An outline of the steps: (§1)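 Rats cannulated in the right lateral ventricle. ICV infusion of 0.6 or 6.0 µg/5 µl, or 0.9% NaCl, at 0.5 µl/min. Apomorphine HCl (1 mg/kg) given 1 min before observation began. Stereotyped gnawing recorded by computer at 4.5 min intervals for 45 min. Four rats per measurement; means ± SEM; ANOVA with Duncan's multiple range test.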

Test [2] has as its system Rattus norvegicus. Put plainly: Inhibition of dopamine-induced diuresis in icv dosed Sprague-Dawley rat. An outline of the steps: (§2)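 Male Sprague-Dawley rats (220–280 g) with a left lateral ventricle cannula. ICV pretreatment of 50 µg/5 µl, or vehicle 5 µl, given 15 min before ICV dopamine (100 µg/5 µl) or saline, then oral water 20 ml/kg. Urine volume and sodium (flame photometry) measured over 3 h and 6 h collections. N = 6–8; two-way ANOVA with Newman–Keuls.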

Test [3] relates to Rattus norvegicus. Description: Induction of stereotyped behavior in Sprague-Dawley rat at 0.6 ug/ul, icv. An outline of the steps:
(§3)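 Cannula placed in the right lateral ventricle under pentobarbital (40 mg/kg, ip) at 0.40 mm bregma, 1.1 mm lateral, 2.2 mm ventral. After 3 days, compound (0.6 or 6.0 µg/5 µl, or 50 µg/5 µl) or 0.9% NaCl infused at 0.5 µl/min. Starting 5 min later, behavior observed for 45 min in Plexiglas chambers. Gnawing recorded by computer at 4.5 min intervals. Four rats per measurement; ANOVA with Duncan's test.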

In test [4] the test system is Rattus norvegicus. Description: Natriuretic effect in icv dosed Sprague-Dawley rat assessed as increase in sodium excretion after 3 hrs. An outline of the steps:
(§4)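 Adult male Sprague-Dawley rats (220–280 g) fitted with a cannula in the left lateral cerebroventricle under pentobarbital (40 mg/kg, ip), then allowed at least 3 days of recovery. Single ICV injection of 50 µg/10 µl, or vehicle NaCl 0.9%. Oral water load of 20 ml/kg, then individual metabolic cages. Urine collected at 3 and 6 h, with the bladder emptied at 6 h. Sodium measured by flame photometry. N = 6–8 per group; two-way ANOVA with Newman–Keuls.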

Test [5] deals with Rattus norvegicus. Put plainly: Inhibition of dopamine-induced natriuresis in icv dosed Sprague-Dawley rat. An outline of the steps: as §2
For test [6], the system named is Rattus norvegicus. Put plainly: Induction of stereotyped behavior in Sprague-Dawley rat at 6 ug/ul, icv. An outline of the steps: as §3
Test [7] relates to Rattus norvegicus. Put plainly: Reduction of apomorphine-induced stereotyped behavior in Sprague-Dawley rat at 0.6 ug/ul, icv. An outline of the steps: as §1
The subject of test [8] is Rattus norvegicus. Put plainly: Diuretic effect in icv dosed Sprague-Dawley rat assessed as increase in urine volume after 6 hrs. An outline of the steps: as §4
For test [9], the system named is Rattus norvegicus. Description: Natriuretic effect in icv dosed Sprague-Dawley rat assessed as increase in sodium excretion after 6 hrs. An outline of the steps:
as §4

In test [10] the test system is Rattus norvegicus. Put plainly: Induction of stereotyped behavior in icv dosed Sprague-Dawley rat. An outline of the steps:
as §3

As to `CC(Cc1ccc(O)c(O)c1)NC1Cc2ccc(O)c(O)c2C1` (configuration not stated), the outcome in the test on Rattus norvegicus [1], in the test on Rattus norvegicus [2], in the test with Rattus norvegicus [5] and with Rattus norvegicus [7] was Active. The outcome in the test with Rattus norvegicus [3], in the test with Rattus norvegicus [4], in the test with Rattus norvegicus [6], in the test with Rattus norvegicus [8] and with Rattus norvegicus [9] was inactive.
Consider `CCC(C)NC1Cc2ccc(O)c(O)c2C1` (configuration not stated), for which the result in the test with Rattus norvegicus [10], in the test on Rattus norvegicus [8] and in the test on Rattus norvegicus [9] was Active.

The values above are taken from ChEMBL document CHEMBL1143933, “Synthesis, dopaminergic profile, and molecular dynamics calculations of N-aralkyl substituted 2-aminoindans” (Bioorg Med Chem, 2008).
